# Results taken from PubChem BioAssay.
# Activity calls are given as the source filed them.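 The calls were made as follows, unless noted: active = visual image review flags a hit and inhibition of aggregation exceeds 20%; inconclusive = visual hit but inhibition at or below 20%; inactive = no hit on visual image review.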
# How the values were obtained:
# [1] = inhibitors of TNFa-induced NFkB p65 translocation, primary screen, imaging, HUVEC, MLSMR starter and 10KST1 sets (AID 438;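 active = inhibition above 20% together with a positive visual image hit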;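 also: compound added about 3h40 before a 20 min TNFalpha stimulation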;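 as to inhibition: signal is the nuclear over cytoplasmic p65 intensity ratio per well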); conditions: HUVEC TNFa-induced p65 nuclear translocation; cell count: measured here: nuclei count (cytotoxicity indicator), at 2.08 µM; inhibition: at 2 µM, stronger effect = higher value, 0% TNFa-plus-vehicle, 100% no-TNFa wells
# [2] = inhibitors of mutant huntingtin aggregation, primary screen, imaging, exon1htt(103Q)mCFP cells, high-content imaging (AID 483); conditions: exon1htt(103Q)mCFP cell line, aggregate imaging, at 2 µM; inhibition of aggregation: stronger effect = higher value; nuclei count: measured here: cell count, toxicity;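 also: compound exposure lasted 3 days before fixation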;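 as to nuclei count: percent of the per-plate median nuclei count of sample wells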
# [3] = inhibitors of E-selectin induction by TNFa, primary screen, imaging, HUVEC, immunofluorescence, MLSMR starter and 10KST1 sets (AID 487;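 active = visually confirmed hit in the image check and inhibition above 20%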;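 as to inhibition: signal is fraction of cell area covered by stained E-selectin grains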;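 as to nuclei count: 100% = median nuclei count of all wells on the same plate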); conditions: HUVEC TNFalpha-induced E-selectin immunofluorescence imaging, at 2 µM; inhibition: stronger effect = higher value; nuclei count: measured here: cell number, toxicity
# [4] = target: Voltage-gated potassium channel subunit beta-2 (Rattus norvegicus) (UniProt P62483); assay: KvBeta enzyme negative modulators, primary screen, biochemical, NADPH fluorescence (AID 622;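 active = fluorescence slope higher than the sample average by over 3 SD, cut at about -0.22 in these data, passing the limit was not always enough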;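 also: slope of raw intensity against log time taken from 70 to 1610 s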); conditions: recombinant KvBeta, 4-cyanobenzaldehyde reduction, at 10 µM, stronger effect = higher value
# [5] = target: Voltage-gated potassium channel subunit beta-2 (Rattus norvegicus) (UniProt P62483); assay: KvBeta positive modulators, primary screen, biochemical, NADPH fluorescence (AID 623;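 active = NADPH fluorescence slope more negative than the mean of all samples by about 3 SD, 99.7% confidence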;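 also: fluorescence intensity change per second fitted from 20 to 320 s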); conditions: Recombinant KvBeta, NADPH fluorescence decrease slope, 10 min; at 10 µM; stronger effect = lower value
# [6] = target: Muscarinic acetylcholine receptor M4 (Homo sapiens) (UniProt P08173); assay: compounds altering M4/GIRK thallium flux, either direction, primary screen, M4 allosteric agonist project, cell-based, HEK293 M4/GIRK, BTC-AM (AID 625;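 active = fluorescence slope after compound addition differing from the mean of all tested samples at 99.7% confidence, mostly higher but some lower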;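 also: thallium influx through GIRK channels coupled to M4 in HEK293 cells with BTC-AM dye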); conditions: at 10 µM, actives lie on both sides
# Summary of the method: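 Assay system: HEK293 cells with M4 receptor and GIRK channels / Controls: carbachol and DMSO controls / Schedule: 1 h dye loading, 2 min kinetic read / Technique: kinetic fluorescence with BTC-AM dye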
# [7] = inhibitors of Sendai virus-induced IRF3 signaling, primary screen, TLR/RLR signaling modifier project, cell-based, Sendai virus stimulus, luciferase, 10K MLSCN set (AID 602276;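 active = inhibition at or above 50% at 10 µM; inactive = inhibition below 50%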;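 also: firefly luciferase from ISG56 promoter only with Renilla not read in this screen; 0% = Sendai virus plus DMSO and 100% = medium plus DMSO without virus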); conditions: HEK293 RL24 IRF3 luciferase reporter, at 10 µM, stronger effect = higher value
# [8] = inhibitors of poly I:C-induced TLR3 signaling, primary screen, cell-based, poly I:C stimulus, luciferase, 10K MLSCN set (AID 602277;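 active = inhibition of the reporter signal at or above 50%; inactive = inhibition below 50%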); conditions: HEK293-TLR3 RL24 IRF3 luciferase reporter, at 10 µM, stronger effect = higher value
# Muscarinic acetylcholine receptor M4 (Homo sapiens), sequence (P08173 whole entry, looked up): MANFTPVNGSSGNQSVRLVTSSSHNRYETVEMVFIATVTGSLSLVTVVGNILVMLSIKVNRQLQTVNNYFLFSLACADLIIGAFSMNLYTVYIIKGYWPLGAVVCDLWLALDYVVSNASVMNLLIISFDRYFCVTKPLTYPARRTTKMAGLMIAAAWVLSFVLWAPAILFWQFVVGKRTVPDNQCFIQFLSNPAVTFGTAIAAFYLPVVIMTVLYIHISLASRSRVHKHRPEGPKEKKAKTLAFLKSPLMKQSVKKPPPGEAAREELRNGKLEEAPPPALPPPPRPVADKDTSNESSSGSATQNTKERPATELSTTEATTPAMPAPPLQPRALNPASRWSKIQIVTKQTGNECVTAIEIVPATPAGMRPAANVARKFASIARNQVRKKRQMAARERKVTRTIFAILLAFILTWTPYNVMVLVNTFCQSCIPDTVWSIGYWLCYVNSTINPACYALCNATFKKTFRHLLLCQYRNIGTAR
# Voltage-gated potassium channel subunit beta-2 (Rattus norvegicus), sequence (P62483 whole entry, looked up): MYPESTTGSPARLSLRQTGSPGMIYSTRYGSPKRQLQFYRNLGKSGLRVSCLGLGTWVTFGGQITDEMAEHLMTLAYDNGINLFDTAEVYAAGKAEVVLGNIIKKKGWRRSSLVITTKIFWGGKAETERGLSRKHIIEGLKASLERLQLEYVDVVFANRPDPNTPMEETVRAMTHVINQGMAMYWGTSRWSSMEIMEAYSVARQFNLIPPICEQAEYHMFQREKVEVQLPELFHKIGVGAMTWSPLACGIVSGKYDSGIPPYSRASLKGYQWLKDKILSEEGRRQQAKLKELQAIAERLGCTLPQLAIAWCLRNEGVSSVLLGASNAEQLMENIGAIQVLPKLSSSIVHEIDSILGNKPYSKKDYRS
Compound,cell count [1],inhibition [1],inhibition of aggregation [2],nuclei count [2] [%],inhibition [3],nuclei count [3] [%],fluorescence slope [4],NADPH fluorescence slope [5],fluorescence slope [6],inhibition [7],inhibition [8]
COc1ccc(N2C(=O)CC(N3CCN(S(=O)(=O)c4c(F)cccc4F)CC3)C2=O)cc1OC (stereo not drawn),418,-6.6% (inactive),1% (inactive),99.7,-20.1% (inactive),112,-0.572 (inactive),-1.2e-05 (inactive),0.00422 (inactive),9.5% (inactive),12.6% (inactive)
COc1ccc(NC(=O)Nc2cc(C)ccc2OC)cc1,217,8.3% (inactive),-1.8% (inactive),98.6,-133% (inactive),120,-0.422 (inactive),-0.00041 (inactive),0.00547 (inactive),-39.1% (inactive),-80.2% (inactive)
COc1ccc(-c2cc(C(F)(F)F)nc(SCC(=O)NCc3ccco3)n2)cc1OC,614,-9.9% (inactive),-5.9% (inactive),94,-20.4% (inactive),103,-0.304 (inactive),-1.1e-05 (inactive),0.00529 (inactive),24.6% (inactive),23.2% (inactive)
CCOc1ccc(-c2nnc(N(CC)C(=O)C3CCC3)s2)cc1,440,9.7% (inactive),3.2% (inactive),103,-32% (inactive),111,-0.461 (inactive),2e-05 (inactive),0.00526 (inactive),-19.2% (inactive),-80.4% (inactive)
CCCn1c(NC(=O)C2COc3ccccc3O2)nc2ccccc21 (stereo not drawn),496,1% (inactive),-4.8% (inactive),98.3,-56% (inactive),102,-0.467 (inactive),0.000114 (inactive),0.00578 (inactive),15.8% (inactive),17.5% (inactive)
c1ccc2c(NC3CCCC3)nnc(NC3CCCC3)c2c1,797,7.4% (inactive),-6.1% (inactive),106,-69.1% (inactive),131,-0.419 (inactive),2.2e-05 (inactive),0.00394 (inactive),7.77% (inactive),7.29% (inactive)
O=P(O)(O)c1ccccc1OCCOCCOc1ccccc1P(=O)(O)O,311,-0.9% (inactive),8% (inactive),60.2,-21.3% (inactive),86.4,-0.308 (inactive),-5.3e-05 (inactive),0.00635 (inactive),11.2% (inactive),15.3% (inactive)
Cc1ccc(-n2c(=O)[nH]c3c(C(N)=O)nc(CC(C)C)nc32)cc1,297,37.7% (active),9.5% (inactive),92.3,6.3% (inactive),98.1,-0.536 (inactive),-0.000117 (inactive),0.00328 (inactive),-2.4% (inactive),8.27% (inactive)
CCOc1ccc(C(=O)N2CCC(C(=O)c3ccc4c(c3)OCCO4)CC2)cc1,511,-4.3% (inactive),6% (inactive),91.2,-99.7% (inactive),116,-0.511 (inactive),-0.000103 (inactive),0.00391 (inactive),10.8% (inactive),2.96% (inactive)
CCn1c(CSc2ncccn2)nnc1SCC(=O)N1c2ccccc2CC1C (stereo not drawn),644,27.9% (active),-1.3% (inactive),103,-3.3% (inactive),95.8,-0.446 (inactive),-7.9e-06 (inactive),0.00475 (inactive),12.2% (inactive),0.579% (inactive)
CCOC(=O)N1CCC(NC(=O)c2ccc3nc(N4CCOCC4)sc3c2)CC1,585,2.2% (inactive),0% (inactive),112,36% (inactive),90.8,-0.591 (inactive),1.8e-05 (inactive),0.00698 (inactive),12.9% (inactive),12.3% (inactive)
CCOc1cc(C2C(C(=O)c3ccccc3)=C(C(=O)OC)Nc3nnnn32)ccc1O (stereo not drawn),351,-7.9% (inactive),0% (inactive),110,-69.2% (inactive),157,-0.52 (inactive),-3.5e-05 (inactive),0.00584 (inactive),0.723% (inactive),11.1% (inactive)
Cc1cc(C)nc(N2CCCC(C(=O)Nc3ccc4c(c3)OCO4)C2)n1 (stereo not drawn),563,-19.4% (inactive),15.3% (inactive),71.5,7.1% (inactive),95.8,-0.279 (inactive),4.9e-06 (inactive),0.0054 (inactive),-3.52% (inactive),-3.39% (inactive)
COC(=O)CN1C(=O)C2(C(C#N)=C(N)Oc3c2c(C)nn3-c2ccccc2)c2ccccc21 (stereo not drawn),668,-24.1% (inactive),5% (inactive),97.4,18.6% (inactive),97.4,-0.475 (inactive),-6.6e-05 (inactive),0.0047 (inactive),16.1% (inactive),19.7% (inactive)
CCCn1c(SCC(=O)Nc2nnc(-c3ccccc3)s2)nnc1-c1ccccn1,591,-5.1% (inactive),14.9% (inactive),45.4,7% (inactive),105,-0.376 (inactive),1.2e-05 (inactive),0.00563 (inactive),-15.8% (inactive),-30% (inactive)
CCOC(=O)CSc1cn2c(n1)CCC2,547,-10.9% (inactive),14.3% (inactive),66.8,-25.8% (inactive),89.1,-0.595 (inactive),1.5e-05 (inactive),0.00761 (inactive),-11.5% (inactive),-11.4% (inactive)
O=C(COc1nnnc2ccccc12)N1CCCc2ccccc21,327,0.2% (inactive),-10.1% (inactive),106,-50.4% (inactive),130,-0.43 (inactive),-7.5e-05 (inactive),0.00597 (inactive),8.08% (inactive),16.5% (inactive)
Cc1ccccc1CNS(=O)(=O)c1ccc2c(c1)OCCO2,450,3.6% (inactive),2.1% (inactive),108,-11.6% (inactive),96.6,-0.558 (inactive),-1.9e-05 (inactive),0.00348 (inactive),7.7% (inactive),11.3% (inactive)
O=C(OCC(=O)c1c[nH]c2ccccc12)C1=COCCO1,579,-6.9% (inactive),-9.2% (inactive),100,-1% (inactive),69.3,-0.271 (inactive),-5.8e-05 (inactive),0.00653 (inactive),-19.9% (inactive),-100% (inactive)
CCN1CCN(c2nc(-c3cccnc3)nc3ccccc23)CC1,598,11.2% (inactive),-11.6% (inactive),94.7,-58.2% (inactive),103,-0.468 (inactive),2.1e-05 (inactive),0.00671 (inactive),12.9% (inactive),37.7% (inactive)
COc1ccc(N(CC(=O)NC2CCCC2)C(=O)Cn2nnc(-c3ccc(C)cc3)n2)cc1,465,-3.9% (inactive),8.3% (inactive),90.6,-65.7% (inactive),106,-0.587 (inactive),8e-06 (inactive),0.00452 (inactive),-14.1% (inactive),0.19% (inactive)
COc1ccccc1NC(=O)N1CCCC1C(=O)NC1CCCCC1 (stereo not drawn),582,0.4% (inactive),9% (inactive),92.5,-19.7% (inactive),121,-0.227 (inactive),-2.2e-05 (inactive),0.00721 (inactive),15.6% (inactive),11.1% (inactive)
O=C(C1CCC1)N1CCc2cc(S(=O)(=O)N3CCc4ccccc4C3)ccc21,299,0% (inactive),8.8% (inactive),113,-0.1% (inactive),118,-0.411 (inactive),7.8e-05 (inactive),0.00795 (inactive),-7.83% (inactive),4.09% (inactive)
CCN1CCCC1CNCc1ccc(Cl)cc1Cl (stereo not drawn),474,13.6% (inactive),1.2% (inactive),87.1,-106% (inactive),152,-0.316 (inactive),-1.4e-06 (inactive),0.0068 (inactive),-5.98% (inactive),5.14% (inactive)
COc1ccc(CN(C)CC(=O)c2c(N)n(Cc3ccccc3)c(=O)n(C)c2=O)c(OC)c1,459,-21.4% (inactive),-15.1% (inactive),103,2.2% (inactive),98.3,-0.579 (inactive),-1.3e-05 (inactive),0.00645 (inactive),17.1% (inactive),24.3% (inactive)
CCOP(=O)(c1ccc(N(C)C)cc1)C(O)c1cc(OC)c(OC)c(OC)c1 (stereo not drawn),713,-0.6% (inactive),0% (inactive),113,10.2% (inactive),103,-0.455 (inactive),-4.5e-05 (inactive),0.00563 (inactive),4.26% (inactive),21% (inactive)
CCC(=O)NC1(C(F)(F)F)C(=O)NC(C)=C1C#N (stereo not drawn),382,3.6% (inactive),11.2% (inactive),98.2,-18.8% (inactive),105,-0.445 (inactive),4.4e-05 (inactive),0.00561 (inactive),14.9% (inactive),25.3% (inactive)
COc1ccc(C(C)(C)C)cc1NC(=O)Nc1ccc2c(c1)OCO2,433,2.7% (inactive),7.4% (inactive),102,-13.1% (inactive),96.8,-0.577 (inactive),-8.3e-06 (inactive),0.0063 (inactive),-6.55% (inactive),-2.75% (inactive)
